Laboratory results from ChEMBL document CHEMBL4715718, “Methyl Protodioscin, a Steroidal Saponin, Inhibits Neointima Formation in Vitro and in Vivo” (J Nat Prod, 2016).
Active and inactive are the calls of the source. The calls are words filed in the database; no cut-off is given here.

Key:
[1] = Antiproliferative activity against rat A7r5 cells assessed as reduction in cell viability after 24 hrs by MTT assay; settings: A7R5, 24 h
A7R5 [2] = assay: Induction of cell cycle arrest in rat A7r5 cells assessed as accumulation of cells at G0/G1 phase at 3 to 9 uM after 18 hrs by PI/RNase A staining based flow cytometric analysis; format: functional; settings: dose 3-9 µM
A7R5 [3] = assay: Induction of apoptosis in rat A7r5 cells assessed as effect on Bax protein expression at 3 to 9 uM after 24 hrs by Western blot analysis; format: functional, cell-based; settings: dose 3-9 µM
Outline: (§1)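 Bax and Bcl-2 in A7r5 cells are immunoblotted after treatment (3, 6 and 9 μM, 24 h) in culture medium. Lysis in SDS/DTT/Tris buffer pH 6.8 at 95 °C, then SDS-PAGE and PVDF. Bands are given relative to the 10% FBS control, and the Bax/Bcl-2 ratio is computed. Triplicate; one-way ANOVA.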

A7R5 [4] = assay: Induction of apoptosis in rat A7r5 cells assessed as effect on Bcl2 protein expression at 3 to 9 uM after 24 hrs by Western blot analysis; format: functional, cell-based; settings: dose 3-9 µM; outline: as §1
A7R5 [5] = assay: Induction of apoptosis in rat A7r5 cells assessed as effect on Bax/Bcl2 expression ratio at 3 to 9 uM measured after 24 hrs by Western blot analysis; format: functional, cell-based; settings: dose 3-9 µM; outline: as §1
A7R5 [6] = assay: Induction of apoptosis in rat A7r5 cells assessed as change in sub-G1 phase at 3 to 9 uM after 24 hrs by PI/RNase A staining based flow cytometric analysis; format: functional, cell-based; settings: dose 3-9 µM
Outline: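 A7r5 cells were plated at 1.0 × 10^5 per 10 cm dish and exposed to graded concentrations in DMEM with 10% FBS. They were trypsinized, fixed in ice-cold 70% ethanol overnight at −20 °C, then stained with PI/Triton X-100/RNase A at 37 °C for at least 30 min in the dark. Sub-G1, G0/G1, S and G2/M fractions were read by FACScan. Control: 10% FBS; n = 3.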

Rattus norvegicus [7] = assay: Inhibition of neointima formation index of injured vessel in rat model of balloon injury induced neointimal hyperplasia at 3 to 6 uM administered as extravascular treatment and measured after 2 weeks by hematoxylin and eosin Y staining based histopathological analysis; format: functional; settings: dose 3-6 µM
Outline: (§2)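 Male rats (3–4 months, 300–350 g) were randomized into four groups: sham, balloon injury + PBS, and balloon injury + 3 μM or 6 μM compound. PBS or compound was given extravascularly in ice-cold 30% (w/v) pluronic F-127 gel. Arterial sections 5–10 μm thick (6 per block) were stained with hematoxylin and eosin Y. Intima, media and lumen areas and the intima/media ratio were measured by image analysis.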

Rattus norvegicus [8] = assay: Reduction in ADAM15 protein expression in VSMCs and injured arteries in rat model of balloon injury induced neointimal hyperplasia at 3 to 6 uM administered as extravascular treatment and measured after 2 weeks by Western blot analysis; format: functional; settings: dose 3-6 µM
[9] = biological target: T1, Disintegrin and metalloproteinase domain-containing protein 15 (Rattus norvegicus) (UniProt Q9QYV0); assay: Inhibition of ADAM15-mediated FAK phosphorylation in rat A7r5 cells at 3 to 9 uM after 24 hrs by western blot analysis; format: cell-based; settings: dose 3-9 µM
T1 sequence (whole entry): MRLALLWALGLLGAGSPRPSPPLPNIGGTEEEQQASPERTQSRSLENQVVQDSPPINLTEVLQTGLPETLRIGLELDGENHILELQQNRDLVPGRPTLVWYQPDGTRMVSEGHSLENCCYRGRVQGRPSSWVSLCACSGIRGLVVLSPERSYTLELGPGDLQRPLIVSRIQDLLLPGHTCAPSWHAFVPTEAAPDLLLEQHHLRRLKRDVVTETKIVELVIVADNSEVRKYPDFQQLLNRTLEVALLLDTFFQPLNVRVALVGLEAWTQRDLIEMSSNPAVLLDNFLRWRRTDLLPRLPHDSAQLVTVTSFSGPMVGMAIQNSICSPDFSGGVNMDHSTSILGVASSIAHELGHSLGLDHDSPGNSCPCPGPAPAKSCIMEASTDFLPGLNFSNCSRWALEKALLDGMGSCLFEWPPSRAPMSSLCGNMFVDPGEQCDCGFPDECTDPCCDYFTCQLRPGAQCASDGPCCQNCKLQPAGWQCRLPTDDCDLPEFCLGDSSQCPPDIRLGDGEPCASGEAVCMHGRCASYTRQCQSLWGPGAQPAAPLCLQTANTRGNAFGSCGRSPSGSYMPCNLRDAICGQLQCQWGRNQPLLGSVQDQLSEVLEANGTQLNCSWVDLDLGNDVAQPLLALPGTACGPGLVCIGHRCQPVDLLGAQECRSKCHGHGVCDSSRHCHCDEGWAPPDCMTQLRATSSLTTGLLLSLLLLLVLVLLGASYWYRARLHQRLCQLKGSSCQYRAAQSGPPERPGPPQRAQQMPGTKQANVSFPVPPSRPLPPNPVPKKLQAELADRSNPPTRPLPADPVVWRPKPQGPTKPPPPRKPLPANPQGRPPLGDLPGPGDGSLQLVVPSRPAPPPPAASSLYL
Outline: (§3)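 A7r5 rat aortic smooth muscle cells (DMEM, 10% FBS, 37 °C, 5% CO2) treated with 3, 6 or 9 μM in culture medium for 24 h. Lysed in 2% SDS/50 mM DTT/62.5 mM Tris-HCl pH 6.8 at 95 °C for 5 min. SDS-PAGE, PVDF transfer, 5% milk block, HRP secondary. Band expressed as % of control; mean ± SD, n = 3, one-way ANOVA.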

A7R5 [10] = assay: Down regulation of ERK2 expression in rat A7r5 cells at 3 to 9 uM after 24 hrs by Western blot analysis; format: functional, cell-based; settings: dose 3-9 µM; outline: as §3
A7R5 [11] = assay: Down regulation of AKT expression in rat A7r5 cells at 3 to 9 uM after 24 hrs by Western blot analysis; format: functional, cell-based; settings: dose 3-9 µM; outline: as §3
A7R5 [12] = assay: Down regulation of ADAM15 protein translational level in rat A7r5 cells at 9 uM after 24 hrs by Western blot analysis; format: functional, cell-based; outline: as §3
A7R5 [13] = assay: Down regulation of FAK expression in rat A7r5 cells at 3 to 9 uM after 24 hrs by Western blot analysis; format: functional, cell-based; settings: dose 3-9 µM; outline: as §3
A7R5 [14] = assay: Down regulation of PI3K expression in rat A7r5 cells at 3 to 9 uM after 24 hrs by Western blot analysis; format: functional, cell-based; settings: dose 3-9 µM; outline: as §3
A7R5 [15] = assay: Down regulation of ERK1 expression in rat A7r5 cells at 3 to 9 uM after 24 hrs by Western blot analysis; format: functional, cell-based; settings: dose 3-9 µM; outline: as §3
A7R5 [16] = assay: Inhibition of cell migration in rat A7r5 cells at 6 to 9 uM after 16 hrs by crystal violet staining based transwell assay; format: functional; settings: dose 6-9 µM
Outline: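 Transwell, 8 μm pore: 1.2 × 10^4 A7r5 cells in the upper chamber attach for 2 h. The upper chamber then receives serum-free medium with compound, and the lower chamber 10% FBS medium with compound, for 16 h at 37 °C. Cells are fixed in formaldehyde, stained with crystal violet and counted in five random fields. Migration is given as % of control cell number.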

A7R5 [17] = assay: Inhibition of cell migration in rat A7r5 cells at 9 uM after 18 hrs by scratch wound healing assay; format: functional, cell-based
A7R5 [18] = assay: Down regulation of MMP-2 expression in rat A7r5 cells at 3 to 9 uM after 24 hrs by Western blot analysis; format: functional, cell-based; settings: dose 3-9 µM; outline: as §3
A7R5 [19] = assay: Down regulation of MMP-9 expression in rat A7r5 cells at 3 to 9 uM after 24 hrs by Western blot analysis; format: functional, cell-based; settings: dose 3-9 µM; outline: as §3
[20] = biological target: T1, Disintegrin and metalloproteinase domain-containing protein 15 (Rattus norvegicus); assay: Inhibition of ADAM15-mediated MMP-9 activity in rat A7r5 cells at 6 uM after 24 hrs by gelatin zymography; format: cell-based
Outline: (§4)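 Conditioned medium came from A7r5 cells (1.0 × 10^5 per 10 cm dish) held 24 h with the compound in DMEM/10% FBS. It ran under nonreducing conditions on 10% SDS-PAGE with 0.1% gelatin. Gels were washed in 2.5% Triton X-100 for 1 h, developed at 37 °C in pH 8.0 Tris/10 mM CaCl2 buffer, then Coomassie stained and destained. Clear bands were quantified as % of control; n = 3.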

[21] = biological target: T1, Disintegrin and metalloproteinase domain-containing protein 15 (Rattus norvegicus); assay: Inhibition of ADAM15-mediated MMP-9 activity in rat A7r5 cells at 9 uM after 24 hrs by gelatin zymography; format: cell-based; outline: as §4
[22] = biological target: T1, Disintegrin and metalloproteinase domain-containing protein 15 (Rattus norvegicus); assay: Inhibition of ADAM15-mediated PI3K phosphorylation in rat A7r5 cells at 3 to 9 uM after 24 hrs by western blot analysis; format: cell-based; settings: dose 3-9 µM; outline: as §3
[23] = biological target: T1, Disintegrin and metalloproteinase domain-containing protein 15 (Rattus norvegicus); assay: Inhibition of ADAM15-mediated AKT phosphorylation in rat A7r5 cells at 3 to 9 uM after 24 hrs by western blot analysis; format: cell-based; settings: dose 3-9 µM; outline: as §3
[24] = biological target: T1, Disintegrin and metalloproteinase domain-containing protein 15 (Rattus norvegicus); assay: Inhibition of ADAM15-mediated ERK phosphorylation in rat A7r5 cells at 3 to 9 uM after 24 hrs by western blot analysis; format: cell-based; settings: dose 3-9 µM; outline: as §3
[25] = Inhibition of neointima formation of injured vessel in rat model of balloon injury induced neointimal hyperplasia assessed as area of intima at 3 uM administered as extravascular treatment and measured after 2 weeks by hematoxylin and eosin Y staining based histopathological analysis (reference value: 3346.4 +/-556.7 um2); format: functional; outline: as §2
[26] = Inhibition of neointima formation of injured vessel in rat model of balloon injury induced neointimal hyperplasia assessed as area of media at 3 uM administered as extravascular treatment and measured after 2 weeks by hematoxylin and eosin Y staining based histopathological analysis (reference value: 1462.7 +/-393.9 um2); format: functional; outline: as §2
[27] = Inhibition of neointima formation of injured vessel in rat model of balloon injury induced neointimal hyperplasia assessed as area of lumen at 3 uM administered as extravascular treatment and measured after 2 weeks by hematoxylin and eosin Y staining based histopathological analysis (reference value: 6809.1 +/-820.8 um2); format: functional; outline: as §2
[28] = Inhibition of neointima formation of injured vessel in rat model of balloon injury induced neointimal hyperplasia assessed as ratio of area of intima-to-media at 3 uM administered as extravascular treatment and measured after 2 weeks by hematoxylin and eosin Y staining based histopathological analysis (reference value: 1.98 +/-0.36); format: functional; outline: as §2
[29] = Inhibition of neointima formation of injured vessel in rat model of balloon injury induced neointimal hyperplasia assessed as area of intima at 6 uM administered as extravascular treatment and measured after 2 weeks by hematoxylin and eosin Y staining based histopathological analysis (reference value: 3346.4 +/-556.7 um2); format: functional; outline: as §2
[30] = Inhibition of neointima formation of injured vessel in rat model of balloon injury induced neointimal hyperplasia assessed as area of media at 6 uM administered as extravascular treatment and measured after 2 weeks by hematoxylin and eosin Y staining based histopathological analysis (reference value: 1462.7 +/-393.9 um2); format: functional; outline: as §2
[31] = Inhibition of neointima formation of injured vessel in rat model of balloon injury induced neointimal hyperplasia assessed as area of lumen at 6 uM administered as extravascular treatment and measured after 2 weeks by hematoxylin and eosin Y staining based histopathological analysis (reference value: 6809.1 +/-820.8 um2); format: functional; outline: as §2
[32] = Inhibition of neointima formation of injured vessel in rat model of balloon injury induced neointimal hyperplasia assessed as ratio of area of intima-to-media at 6 uM administered as extravascular treatment and measured after 2 weeks by hematoxylin and eosin Y staining based histopathological analysis (reference value: 1.98 +/-0.36); format: functional; outline: as §2

CO[C@]1(CC[C@@H](C)CO[C@@H]2O[C@H](CO)[C@@H](O)[C@H](O)[C@H]2O)O[C@H]2C[C@H]3[C@@H]4CC=C5C[C@@H](O[C@@H]6O[C@H](CO)[C@@H](O[C@@H]7O[C@@H](C)[C@H](O)[C@@H](O)[C@H]7O)[C@H](O)[C@H]6O[C@@H]6O[C@@H](C)[C@H](O)[C@@H](O)[C@H]6O)CC[C@]5(C)[C@H]4CC[C@]3(C)[C@H]2[C@@H]1C [METHYLPROTODIOSCIN]
IC50 [1]: 9 µM
Activity (A7R5 [2]): Active
Activity (A7R5 [3]): inactive
Activity (A7R5 [4]): inactive
Activity (A7R5 [5]): inactive
Activity (A7R5 [6]): inactive
inhibition (Rattus norvegicus [7]): Active
inhibition (Rattus norvegicus [8]): Active
inhibition [9]: Active
inhibition (A7R5 [10]): Active
inhibition (A7R5 [11]): Active
inhibition (A7R5 [12]): Active
inhibition (A7R5 [13]): Active
inhibition (A7R5 [14]): Active
inhibition (A7R5 [15]): Active
inhibition (A7R5 [16]): Active
inhibition (A7R5 [17]): Active
inhibition (A7R5 [18]): Active
inhibition (A7R5 [19]): Active
inhibition [20]: Active
inhibition [21]: Active
inhibition [22]: Active
inhibition [23]: Active
inhibition [24]: Active
Activity [25]: 1828.4 um2
Activity [26]: 1902 um2
Activity [27]: 4730.4 um2
Ratio [28]: 0.92
Activity [29]: 912.4 um2
Activity [30]: 1164.2 um2
Activity [31]: 3076.6 um2
Ratio [32]: 0.34
